According to ChEMBL document CHEMBL3779787, “Amorfrutin C Induces Apoptosis and Inhibits Proliferation in Colon Cancer Cells through Targeting Mitochondria” (J Nat Prod, 2016):
Active and inactive are the calls of the source. No cut-off for these calls is given here.

Tests used:
HT-29 [1] = assay: Upregulation of p21/Cip1 expression in human HT-29 cells at 10 uM after 48 hrs by immunoblotting method; format: functional, cell-based
In short: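 HT-29 cells exposed 48 h to 10 μM compound. Whole-cell protein lysates probed for cell-cycle modulators by immunoblotting.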

HT-29 [2] = assay: Antiproliferative activity against human HT-29 cells assessed as cellular DNA content after 72 hrs by CyQUANT NF fluorescence assay in presence of cisplatin; format: functional, cell-based
In short: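 HT-29 exposed 72 h to concentration series of mixtures at ratios 7:0 through 0:7 with the partner drug. Relative cell number from DNA-content fluorescence. IC70 = concentration giving 70% inhibition of total cells (means ± SD, n = 4); isobolograms by Loewe additivity, CI(M) = IC70(Mx)/IC70(x) + IC70(My)/IC70(y).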

[3] = Dissociation constant, pKa of the compound by UV metric method; format: physicochemical
In short: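 UV-metric titration with 0.15 M KCl at 25 °C: pH 12.0–2.0 at 32–26 μM in methanol/water cosolvent, and pH 12.5–8.9 at 30–21 μM in water.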

HT-29 [4] = assay: Induction of apoptosis in human HT-29 cells assessed as DNA fragmentation by measuring cytoplasmic oligonucleosome level at 30 uM by ELISA; format: functional, cell-based
In short: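 Cytosolic DNA by ELISA after 4 h treatment. BrdU method: cells (13 000/well) prelabelled with 10 μM BrdU for 2 days at 37 °C, unincorporated BrdU removed before treatment. Oligonucleosome method: 20 000 cells/well, 1 day at 37 °C. Cell-free background subtracted, normalized to vehicle; means ± SEM, n = 4.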

HT-29 [5] = assay: Increase in extracellular acidification rate in human HT-29 cells at 10 uM measured for 20 to 150 mins by time-resolved fluorescence assay relative to control; format: functional
In short: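 HT-29 cells seeded 80 000/well, incubated overnight at 37 °C without CO2. Washed and loaded with pH-sensitive time-resolved fluorescence probe in low-buffering medium (1 mM PBS pH 7.4, 20 mM glucose, salts), 10 min at 37 °C, then compound added, wells unsealed. Read 200 min at 37 °C; lifetime converted to pH, rate taken 20–150 min as H+ change/min; n = 8.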

MCF7 = assay: Antiproliferative activity against human MCF7 cells assessed as cellular DNA content after 96 hrs by CyQUANT NF fluorescence assay relative to control; format: functional
In short: (§1)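 Cells seeded at 750 (HT-29), 250 (PC-3) or 900 (T84, MCF7) cells/well, treated next day with concentration series for 72 h (HT-29, PC-3) or 96 h (T84, MCF7). Relative cell number from cellular DNA content by fluorescent DNA-binding dye. Variable-slope fit; efficiency = maximal inhibition (100% − Bottom) vs untreated; IC50 relative to the compound's own maximal efficiency.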

HT-29 [6] = assay: Antiproliferative activity against human HT-29 cells assessed as cellular DNA content after 72 hrs by CyQUANT NF fluorescence assay; format: functional, cell-based; settings: HT-29, 72 h; in short: as §1
HT-29 [7] = assay: Induction of apoptosis in human HT-29 cells assessed as increase in caspase 8 activity at 30 uM after 2 hrs by luminescent assay relative to control; format: functional
In short: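 HT-29 cells exposed to compound 2 h; effector/initiator caspase enzymatic activity measured by luminescent assays, normalized to control treatment; means ± SEM, n = 4.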

HT-29 [8] = assay: Downregulation of CDK4 expression in human HT-29 cells at 10 uM after 48 hrs by immunoblotting method; format: functional, cell-based
In short: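 HT-29 exposed to 10 μM for 48 h; whole-cell lysates immunoblotted for the indicated proteins (total and cleaved PARP for the apoptosis line).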

HT-29 [9] = assay: Induction of apoptosis in human HT-29 cells at 30 uM after 24 hrs by annexin V-FLUOS/propidium iodide staining-based flow cytometry in presence of 3H-1,2-dithiole-3-thione; format: functional, cell-based
In short: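 HT-29 treated 24 h with 30 μM with or without antioxidant (NAC 1 mM, D3T 25 μM). Apoptosis by annexin V/propidium iodide flow cytometry; means ± SEM, n = 3.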

pKa [3]: 3.5
IC50 (HT-29 [6]): 8.1 µM
Compound: COc1c(CC=C(C)C)c(O)c(C(=O)O)c(CCc2ccccc2)c1CC=C(C)C
Activity (HT-29 [1]): Active
Activity (HT-29 [2]): Active
Activity (HT-29 [4]): Active
fold change (FC) (HT-29 [5]): 6
Efficacy (MCF7): 92%
fold change (FC) (HT-29 [7]): 3
Activity (HT-29 [8]): Active
Activity (HT-29 [9]): Active
